The source made the active and inactive calls. No cut-off for these calls is given here.
How the values were obtained:
[1] = tested on: Radical scavenging activity; experiment: Antioxidant activity assessed as DPPH radical scavenging activity at 25 ug/mL after 30 mins by spectrophotometry; format: functional
Summary of the method: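 Test sample in DMSO (1 mg/mL stock) was mixed with 0.1 M Tris–HCl pH 7.4 and 0.5 mM DPPH in absolute ethanol. The mixture was shaken and kept in the dark 30 min, then absorbance read at 517 nm. Scavenging (%) = (1 − B/A) × 100 against a control without sample.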

[2] = Inhibition of rat intestinal alpha-glucosidase after 5 mins by spectrophotometry
Summary of the method: (§1)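 Enzyme source was the supernatant of sonicated rat intestinal homogenate after centrifugation. Sample (5 mg/mL DMSO stock) in 100 mM phosphate buffer pH 6.8 was preincubated with enzyme for 5 min, then 5 mM p-nitrophenyl-α-D-glucopyranoside added. p-Nitrophenol was read at 405 nm 5 min later, with substrate-free blanks and a DMSO control. Inhibition (%) = (1 − B/A) × 100; IC50 by logarithmic regression.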

[3] = species on record: Rattus norvegicus; experiment: Inhibition of rat intestinal alpha-glucosidase at 100 ug/mL after 5 mins by spectrophotometry; summary of the method: as §1
[4] = tested on: Rattus norvegicus; experiment: Antihyperglycemic activity in overnight fasted starch-induced hyperglycemic Wistar rat assessed as decrease in plasma glucose level at 10 mg/kg, po administered 15 mins before starch challenge measured after 30 to 120 mins by glucose oxidase method; format: functional, organism-based; design: dose 10 mg/kg
Summary of the method: (§2)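 Wistar rats of either sex (195–215 g), housed at 22 °C with a 12 h light/dark cycle, fasted overnight. Test agent suspended in normal saline and given orally by gastric intubation; controls received saline. Soluble starch (2 g/kg in saline) fed 15 min later. Retro-orbital blood was collected into EDTA for plasma glucose at 0–120 min. Plasma glucose AUC by trapezoid formula.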

[5] = tested on: Rattus norvegicus; experiment: Antihyperglycemic activity in overnight fasted starch-induced hyperglycemic Wistar rat assessed as decrease in plasma glucose level at 100 mg/kg, po administered 15 mins before starch challenge measured after 30 to 120 mins by glucose oxidase method; format: functional, organism-based; design: dose 100 mg/kg; summary of the method: as §2
[6] = species on record: Rattus norvegicus; experiment: Mixed noncompetitive inhibition of rat intestinal alpha-glucosidase at 10.6 uM by Lineweaver-Burke plot analysis
Summary of the method: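 Conditions follow the rat intestinal α-glucosidase/p-NPG assay, but Vmax kinetics were recorded over 10 min at 30 s intervals after a 10 s lag following substrate addition. Substrate was used at various dilutions, with or without preincubation of inhibitor. Data were analysed on a Lineweaver–Burk plot.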

Compound	IC50 [2] [µM]	inhibition [3]	inhibition [6]	Activity [1]	Activity [4]	Activity [5]
CC(=O)c1cc2cc(-c3cncnc3)ccc2oc1=O	37.2	83.5%	–	inactive	–	–
CCOC(=O)c1cc2cc(-c3cncnc3)ccc2oc1=O	40.5	80.4%	–	inactive	–	–
CCOC(=O)c1cc2cc(-c3ccc(OC)nc3)ccc2oc1=O	105	76.9%	–	inactive	–	–
CC(=O)c1cc2cc(Br)ccc2oc1=O	–	31.9%	–	1.52%	–	–
C[C@H]1O[C@H](O[C@H]2[C@H](O)[C@@H](O)[C@@H](O[C@H]3[C@H](O)[C@@H](O)C(O)O[C@@H]3CO)O[C@@H]2CO)[C@H](O)[C@@H](O)[C@@H]1N[C@H]1C=C(CO)[C@@H](O)[C@H](O)[C@H]1O (some centres undefined)	–	–	–	–	Active	–
CCOC(=O)c1cc2cc(-c3ccc(C)cc3)ccc2oc1=O	112	65.9%	–	inactive	–	–
O=c1cc(CCl)c2ccc(O)cc2o1	243	78.3%	–	1.32%	–	–
COc1ccc(-c2ccc3oc(=O)c(C(C)=O)cc3c2)cn1	28.2	86%	Active	inactive	–	Active
Cc1c(O)ccc2c(CCl)cc(=O)oc12	68.7	72.7%	–	28.5%	–	–
COc1ccc(-c2ccc3oc(=O)c(C#N)c(C)c3c2)cn1	44.5	93.1%	–	35%	–	–
CCOC(=O)c1cc2ccc(O)cc2oc1=O	91	77.6%	–	inactive	–	–
Cc1c(Cl)c(=O)oc2cc(O)ccc12	128	77.8%	–	20.8%	–	–
CCOC(=O)c1cc2cc(-c3ccc(F)cc3)ccc2oc1=O	37.6	66.7%	–	inactive	–	–
CC(=O)c1cc2cc(-c3ccc(N4CCOCC4)cc3)ccc2oc1=O	49	85.1%	–	20.5%	–	–
Cc1c(C#N)c(=O)oc2ccc(-c3ccccc3)cc12	52.9	95.5%	–	10.4%	–	–

Second part, led by results:

IC50 [2] [µM]	inhibition [3]	inhibition [6]	Compound	Activity [1]	Activity [4]	Activity [5]
52.2	70%	–	O=C(c1ccccc1)c1cc2cc(-c3ccccc3)ccc2oc1=O	2.45%	–	–
53.1	74.3%	–	CC(=O)c1cc2cc(-c3ccc(F)cc3)ccc2oc1=O	15.6%	–	–
96.4	76.9%	–	CC(=O)c1cc2cc(-c3ccc(Cl)cc3)ccc2oc1=O	12.5%	–	–
–	44.4%	–	O=C(c1ccccc1)c1cc2ccccc2oc1=O	30.8%	–	–
186	77.1%	–	CCOC(=O)c1cc2cc(-c3ccccc3)ccc2oc1=O	4.8%	–	–
52.6	86.5%	–	CC(=O)c1cc2cc(-c3ccc(C)cc3)ccc2oc1=O	inactive	–	–
–	18.1%	–	O=C(c1ccccc1)c1cc2cc(Br)ccc2oc1=O	2.22%	–	–
–	inactive	–	CC(=O)c1cc2cc(-c3ccccc3)ccc2oc1=O	19.6%	–	–
–	53.7%	–	O=C(c1ccccc1)c1cc2ccc(O)cc2oc1=O	inactive	–	–
58.1	96.4%	–	CC(=O)c1cc2cc(-c3cccnc3)ccc2oc1=O	3.72%	–	–
–	53.2%	–	CC(=O)c1cc2ccccc2oc1=O	0.83%	–	–
–	47%	–	CCOC(=O)c1cc2ccccc2oc1=O	1.82%	–	–
